The text below walks through data of PubChem BioAssay.

Assay [1] in a line: inhibitors of TNFa-induced NFkB p65 translocation, primary screen, imaging, HUVEC, MLSMR starter and 10KST1 sets (AID 438;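 active = inhibition above 20% together with a positive visual image hit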;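 note: compound added about 3h40 before a 20 min TNFalpha stimulation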;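 for inhibition: signal is the nuclear over cytoplasmic p65 intensity ratio per well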). To be noted: HUVEC TNFa-induced p65 nuclear translocation; cell count: measured here: nuclei count (cytotoxicity indicator), at 2.08 µM; inhibition: at 2 µM, stronger effect = higher value, 0% TNFa-plus-vehicle, 100% no-TNFa wells.
The nature of assay [2]: endothelial E-selectin expression blockers – imaging, HUVEC, immunofluorescence, MLSMR starter and 10KST1 sets, primary screen (AID 487;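 active = visually confirmed hit in the image check and inhibition above 20%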;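 for inhibition: signal is fraction of cell area covered by stained E-selectin grains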;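 for nuclei count: 100% = median nuclei count of all wells on the same plate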). Particulars: HUVEC TNFalpha-induced E-selectin immunofluorescence imaging, at 2 µM; inhibition: stronger effect = higher value; nuclei count: measured here: cell number, toxicity.
Assay [3] in a line: Primary imaging screen for DUSP6 inhibitors that restore phospho-Erk in transfected HeLa cells, chemical complementation (AID 609;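 active = compounds giving at least 50% inhibition in the cell-based MKP-3 phosphatase rescue imaging test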;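 for inhibition: phospho-Erk level distribution per well compared with pooled transfected vehicle control wells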). Particulars: HeLa MKP-3 transfected, phospho-Erk imaging KS statistic, at 10 µM, cells stimulated with TPA for 15 min.
For assay [4], the target named is Dual specificity protein phosphatase 6 (Homo sapiens) (UniProt Q16828). The assay is described as above. Particulars: HeLa MKP-3 transfected, phospho-Erk imaging KS statistic; at 10 µM; stronger effect = higher value; cells stimulated with TPA for 15 min.
Sequence of Dual specificity protein phosphatase 6 (Homo sapiens) (Q16828 whole entry, looked up): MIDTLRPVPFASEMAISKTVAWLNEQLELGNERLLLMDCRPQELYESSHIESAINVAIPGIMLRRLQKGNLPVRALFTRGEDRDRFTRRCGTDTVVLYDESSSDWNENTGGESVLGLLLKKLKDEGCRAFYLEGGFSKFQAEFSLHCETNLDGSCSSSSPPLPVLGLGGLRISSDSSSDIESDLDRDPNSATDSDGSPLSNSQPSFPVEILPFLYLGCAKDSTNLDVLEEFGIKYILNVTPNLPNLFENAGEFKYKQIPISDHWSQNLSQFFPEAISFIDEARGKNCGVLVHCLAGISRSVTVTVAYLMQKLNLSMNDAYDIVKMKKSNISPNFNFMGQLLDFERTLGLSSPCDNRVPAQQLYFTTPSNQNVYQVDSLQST
For assay [5], the target named is Voltage-gated potassium channel subunit beta-2 (Rattus norvegicus) (UniProt P62483). Briefly: inhibitors of rat Kvbeta2 reductase activity – biochemical, NADPH fluorescence, primary screen (AID 622;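 active = fluorescence slope higher than the sample average by over 3 SD, cut at about -0.22 in these data, passing the limit was not always enough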;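 note: slope of raw intensity against log time taken from 70 to 1610 s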). To be noted: recombinant KvBeta, 4-cyanobenzaldehyde reduction, at 10 µM, stronger effect = higher value.
Sequence of Voltage-gated potassium channel subunit beta-2 (Rattus norvegicus) (P62483 whole entry, looked up): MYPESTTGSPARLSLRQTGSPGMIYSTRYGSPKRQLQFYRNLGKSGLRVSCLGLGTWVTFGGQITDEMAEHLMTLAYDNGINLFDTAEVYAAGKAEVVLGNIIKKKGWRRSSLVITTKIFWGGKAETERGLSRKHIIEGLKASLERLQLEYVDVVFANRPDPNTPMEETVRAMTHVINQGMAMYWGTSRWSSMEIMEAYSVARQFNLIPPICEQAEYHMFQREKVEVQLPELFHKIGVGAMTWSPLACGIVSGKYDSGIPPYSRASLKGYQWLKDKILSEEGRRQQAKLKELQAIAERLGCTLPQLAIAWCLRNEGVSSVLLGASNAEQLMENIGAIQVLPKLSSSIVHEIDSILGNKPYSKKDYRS
Assay [6] shares this target. The experiment in a line: enhancers of rat Kvbeta2 NADPH turnover – biochemical, NADPH fluorescence, primary screen (AID 623;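 active = NADPH fluorescence slope more negative than the mean of all samples by about 3 SD, 99.7% confidence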;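 note: fluorescence intensity change per second fitted from 20 to 320 s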). Particulars: Recombinant KvBeta, NADPH fluorescence decrease slope, 10 min; at 10 µM; stronger effect = lower value.
The target of assay [7] is Muscarinic acetylcholine receptor M4 (Homo sapiens) (UniProt P08173). Briefly: M4-linked GIRK flux change, two-sided – cell-based, HEK293 M4/GIRK, thallium flux, BTC-AM, M4 allosteric agonist project, primary screen (AID 625).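 Note: thallium influx through GIRK channels coupled to M4 in HEK293 cells with BTC-AM dye.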 To be noted: at 10 µM, actives lie on both sides. In short, it runs like this: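 System: HEK293 cells with M4 receptor and GIRK channels | Incubation: Cells overnight at 37 °C, BTC-AM loading 1 h, reads 2 min total | Technique: Kinetic BTC-AM fluorescence sampled at 1 Hz, 10 s pre-addition baseline | Measure: Post-addition slope, 15–24 s, of baseline-normalized fluorescence | Control set: Carbachol positive, DMSO negative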
Sequence of Muscarinic acetylcholine receptor M4 (Homo sapiens) (P08173 whole entry, looked up): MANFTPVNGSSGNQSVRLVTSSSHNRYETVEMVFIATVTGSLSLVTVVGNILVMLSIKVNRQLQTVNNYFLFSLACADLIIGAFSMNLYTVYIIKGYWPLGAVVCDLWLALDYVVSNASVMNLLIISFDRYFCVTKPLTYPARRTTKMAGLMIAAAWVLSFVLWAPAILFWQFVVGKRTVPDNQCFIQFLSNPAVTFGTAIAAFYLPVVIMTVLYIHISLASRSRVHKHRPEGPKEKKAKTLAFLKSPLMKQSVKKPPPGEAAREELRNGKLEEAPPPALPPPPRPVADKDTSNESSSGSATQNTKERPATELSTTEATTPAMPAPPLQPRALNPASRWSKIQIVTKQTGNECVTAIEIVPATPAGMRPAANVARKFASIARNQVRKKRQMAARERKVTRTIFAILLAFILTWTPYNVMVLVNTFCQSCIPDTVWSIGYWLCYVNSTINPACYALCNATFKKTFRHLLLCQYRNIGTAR

Assay [8] is described as follows: inhibitors of larval lipid processing in zebrafish, primary screen, whole organism, PED6 fluorescence, gall bladder and intestine (AID 686;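 active = a full or partial loss of lipid-probe fluorescence in the fish gall bladder, intestine or both, judged by eye; inactive = no fluorescence loss, or compound toxic to the fish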;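 note: larvae 5 to 7 days old with five fish per well; signal comes from phospholipase A2 cleavage of quenched PED6 carried via bile; overnight exposure to compound and PED6 before scoring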). To be noted: Zebrafish larvae PED6 lipid processing, fluorescence scoring; screened at 20 µM (by protocol). In short, it runs like this: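 Test system – live zebrafish larvae aged 5-7 days, whole organism · Buffer or medium – E3 fish medium · Reagent – quenched phospholipase substrate PED6, 100 nM final, ingested by larvae · Doses – 20 µM single dose · Incubation – overnight compound and PED6 incubation · Technique – visual fluorescence microscopy scoring of gall bladder, gut · Read-out basis – visual per-well fluorescence inhibition score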

Assay [9] can be described thus: loss of swimming-algae plug formation – whole organism, Chlamydomonas reinhardtii, WT vs cilia-less mutant, absorbance, 96-well, primary screen (AID 463189;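 active = inhibition at or above 50% relative to wild type and mutant plate controls; inactive = inhibition below 50%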;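 note: 0% = wild type cc124 cells in DMSO and 100% = ciliumless bld1 mutant cells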). Particulars: Chlamydomonas reinhardtii gravitaxis, OD600 absorbance, 2 days; at 10 µM; stronger effect = higher value.
The mark [10] stands for this setting: measured here: cell density z-score.
The mark [11] stands for this setting: measured here: nuclear c-Myc green intensity z-score.
[12] abbreviates: measured here: nuclear pErk red intensity z-score, stronger effect = higher value.

Active and inactive are the calls of the source.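 Rule for the calls, unless noted: active = fluorescence slope after compound addition differing from the mean of all tested samples at 99.7% confidence, mostly higher but some lower; inactive = the rest.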

Broadly, the inhibition is the change of the read-out against control, counted positive when it falls. As for `COc1ccc(OC)c(C2/C(=C(\O)c3ccc(OC)c(Cl)c3)C(=O)C(=O)N2CCN(C)C)c1` (stereo unspecified), the cell count in assay [1] is 680. The inhibition is -6.8% (inactive) in assay [1], -97.8% (inactive) in [2], -2.91% (inactive) in assay [4] and 14% (inactive) in assay [9]. This compound yielded a nuclei count in assay [2] of 173%. Besides, the figures for the z-score in [3] (setting [10]), in assay [3] (setting [11]) and in assay [3] (setting [12]) were -0.468, -0.414 and -1.65, respectively. For the same compound, the fluorescence slope was -0.449 (inactive) in assay [5] and 0.00525 (inactive) in assay [7]. The NADPH fluorescence slope in assay [6] is -3.7e-05 (inactive). Further, the compound was called inactive in assay [8].
Take `Cc1cc(O)ccc1-c1cnc2ccccc2n1`: the cell count in [1] came to 695. Also, the inhibition was 2% (inactive) in assay [1], -163% (inactive) in assay [2], -6.06% (inactive) in assay [4] and -11.2% (inactive) in [9]. The nuclei count in assay [2] was 166%. Also, the z-score in [3] (setting [10]) was -0.391; in assay [3] (setting [11]) it was 1.61; in assay [3] (setting [12]) it was 0.545. For the same compound, the values for the fluorescence slope in [5] and in [7] were -0.482 (inactive) and 0.00527 (inactive), respectively. In addition, in assay [6], the NADPH fluorescence slope was -6.2e-05 (inactive). In addition, the compound was called inactive in [8].
As for `CC(C)OCCCn1c(=N)c(C(N)=S)cc2c(=O)n3ccccc3nc21`, the cell count in [1] came out at 619. For the same compound, the inhibition was -7.9% (inactive) in assay [1], -3% (inactive) in assay [2], 17.7% (inactive) in [4] and 22.8% (inactive) in assay [9]. Besides, the nuclei count in assay [2] came to 149%. For the same compound, the z-score is 1.16 in [3] (setting [10]), -1.47 in assay [3] (setting [11]) and -1.15 in assay [3] (setting [12]). The fluorescence slope in assay [5] is -0.454 (inactive); in assay [7] it was 0.00453 (inactive). For the same compound, in assay [6], the NADPH fluorescence slope was -4.1e-05 (inactive). In [8], the outcome was inactive.
For the compound `Cn1c(=O)c2c(nc(NCc3ccco3)n2CCc2ccccc2)n(C)c1=O`, the cell count in [1] was 605. The inhibition is 6% (inactive) in assay [1], -74.4% (inactive) in [2], 1.98% (inactive) in [4] and 33.1% (inactive) in [9]. In assay [2], this compound yielded a nuclei count of 121%. Further, the z-score was -0.322 in [3] (setting [10]), -0.952 in [3] (setting [11]) and 1.19 in [3] (setting [12]). The values for the fluorescence slope in assay [5] and in assay [7] were -0.524 (inactive) and 0.00721 (inactive), respectively. Also, the NADPH fluorescence slope in assay [6] was -6e-05 (inactive). Moreover, the call in assay [8] was inactive.
For the compound `Cc1cc(=O)oc(C)c1C(=O)NC12CC3CC(CC(C3)C1)C2`, the cell count in assay [1] was determined as 739. Moreover, the inhibition in assay [1] is -12.2% (inactive); in assay [2] it was -66.8% (inactive); in [4], -6.48% (inactive); in assay [9], 6.04% (inactive). The same compound yielded a nuclei count in [2] of 166%. Besides, the z-score was -0.0351 in assay [3] (setting [10]), 0.102 in [3] (setting [11]) and 0.73 in assay [3] (setting [12]). Besides, the fluorescence slope in assay [5] is -0.455 (inactive); in assay [7], 0.00545 (inactive). Moreover, the NADPH fluorescence slope in [6] was -5.7e-05 (inactive). Also, the call in assay [8] was inactive.
Turning to `O=C(Nc1ccc(N2CCN(C(=O)c3ccccc3)CC2)c(Cl)c1)c1ccc(Br)o1`, the cell count in [1] was 435. For the same compound, the inhibition was -6.8% (inactive) in assay [1], -72.9% (inactive) in assay [2], -7.28% (inactive) in assay [4] and 117% (active) in [9]. For the same compound, the nuclei count in [2] was 143%. Moreover, the z-score was -0.73 in assay [3] (setting [10]), 0.543 in assay [3] (setting [11]) and -0.883 in [3] (setting [12]). For the same compound, the fluorescence slope in assay [5] is -0.431 (inactive); in assay [7] it was 0.00435 (inactive). Besides, the NADPH fluorescence slope in assay [6] is -2.9e-05 (inactive). Moreover, in [8], the result was inactive.
In the case of `CCOC(=O)/C(C#N)=C1/SC(CCO)C(=O)N1c1ccccc1` (stereo unspecified), the cell count in [1] worked out at 541. Also, the inhibition in assay [1] is -19.2% (inactive); in assay [2] it was -6.8% (inactive); in [4], -2.59% (inactive); in assay [9], -8.39% (inactive). Besides, the nuclei count in assay [2] was 122%. For the same compound, the z-score in assay [3] (setting [10]) is -0.811; in assay [3] (setting [11]), 0.0733; in assay [3] (setting [12]) it was 0.776. Also, the values for the fluorescence slope in [5] and in [7] were -0.373 (inactive) and 0.00516 (inactive), respectively. In assay [6], the NADPH fluorescence slope is -2e-05 (inactive). In [8], the call was inactive.
For the compound `CCOC(=O)c1[nH]c2ccc(C)cc2c1N`, the cell count in assay [1] came out at 678. For the same compound, the inhibition in assay [1] was -29.2% (inactive); in assay [2], -53.9% (inactive); in assay [4], -5.95% (inactive); in [9], -1.56% (inactive). In [2], this compound gave a nuclei count of 207%. Further, the z-score in assay [3] (setting [10]) was -1.62; in assay [3] (setting [11]), 0.0814; in assay [3] (setting [12]), 1.41. Also, the fluorescence slope in assay [5] was -0.46 (inactive); in assay [7], 0.00561 (inactive). The NADPH fluorescence slope in assay [6] is -4.7e-05 (inactive). Besides, the outcome in assay [8] was inactive.
As to `Cc1ccc(CNc2oc(COc3ccccc3Cl)nc2C#N)cc1`, in [1], the cell count stood at 402. Besides, the inhibition in assay [1] is -2.8% (inactive); in assay [2], -40.3% (inactive); in assay [4] it was 4.37% (inactive); in assay [9], 28.6% (inactive). In [2], this compound displayed a nuclei count of 82.6%. Further, the z-score in assay [3] (setting [10]) is -0.405; in assay [3] (setting [11]) it was -0.319; in [3] (setting [12]), -0.994. The figures for the fluorescence slope in [5] and in [7] were -0.387 (inactive) and 0.00728 (inactive), respectively. Further, the NADPH fluorescence slope in assay [6] was 2.1e-06 (inactive). In assay [8], the outcome was inactive.
As to `O=C1c2ccccc2C(=O)N1c1ncccn1`, in [1], the cell count amounted to 500. Further, the inhibition in assay [1] is -8.5% (inactive); in [2], -89% (inactive); in assay [4], 1.42% (inactive); in assay [9], 3.86% (inactive). This compound also returned a nuclei count in assay [2] of 138%. Also, the values for the z-score in assay [3] (setting [10]), in [3] (setting [11]) and in assay [3] (setting [12]) were -0.519, -0.638 and 0.031, respectively. Besides, the fluorescence slope in assay [5] is -0.454 (inactive); in [7], 0.00418 (inactive). In addition, the NADPH fluorescence slope in [6] is -0.000107 (inactive). In addition, the outcome in [8] was inactive.
As to `CC(NC(=O)Nc1ncccn1)(C(F)(F)F)C(F)(F)F`, the cell count in assay [1] stood at 705. Moreover, the inhibition is -8.4% (inactive) in assay [1], -9.7% (inactive) in [2], 3.97% (inactive) in [4] and -10.4% (inactive) in assay [9]. This compound had a nuclei count in assay [2] of 107%. Further, the figures for the z-score in assay [3] (setting [10]), in assay [3] (setting [11]) and in assay [3] (setting [12]) were -2.34, 2.27 and -1.54, respectively. For the same compound, the values for the fluorescence slope in assay [5] and in [7] were -0.481 (inactive) and 0.00693 (inactive), respectively. Also, in assay [6], the NADPH fluorescence slope is -0.000112 (inactive). Also, in assay [8], the compound was classed as inactive.
In the case of `O=c1cc(N2CCCCC2)nc2n1CCCS2`, the cell count in assay [1] was 568. Also, the inhibition in [1] was 2.3% (inactive); in assay [2], 20.6% (inactive); in [4], 29.7% (inactive); in [9] it was 33.9% (inactive). Also, in assay [2], the nuclei count is 149%. The figures for the z-score in assay [3] (setting [10]), in assay [3] (setting [11]) and in [3] (setting [12]) were 0.266, -0.928 and -0.473, respectively. Also, the fluorescence slope in assay [5] was -0.39 (inactive); in assay [7], 0.00586 (inactive). In addition, in assay [6], the NADPH fluorescence slope is -1.9e-05 (inactive). Moreover, the compound was called inactive in [8].
